Assay results pooled from the literature.
TRPM8: Transient receptor potential cation channel subfamily M member 8 (TRPM8, Homo sapiens, UniProt Q7Z2W7)
CD36: Platelet glycoprotein 4 (CD36, Homo sapiens, UniProt P16671)
LATS2: Serine/threonine-protein kinase LATS2 (LATS2, Homo sapiens, UniProt Q9NRM7)
AKR1B1: Aldo-keto reductase family 1 member B1 (AKR1B1, Homo sapiens, UniProt P15121)

| SMILES | target | assay | setting | quantity | value |
| --- | --- | --- | --- | --- | --- |
| CCCCC1OC(=O)c2ccccc21 (centres unmarked) | Vimentin (VIM, Homo sapiens, UniProt P08670) | binding, SPR | – | Kd | 3.42 µM |
| CNC(=O)C(C)(C(C)C)C(C)C | TRPM8 | calcium signal, agonist | – | EC50 | 56.5 µM |
| CCCCCCCCCCCCCCCC(=O)O | CD36 | binding, SPR | – | Kd | 247 µM |
| Cc1cc(-c2ccnc3[nH]cc(F)c23)cc(F)c1[C@@]1(O)[C@H](C)CN(C(=O)CN)C[C@@H]1C | LATS2 | binding, TR-FRET | – | Kd | 0.00049 µM |
| CCCCCCCCCP(=O)(C(C)C)C(C)C | TRPM8 | ion current, agonist, patch clamp | – | EC50 | 24.8 µM |
| NCCS(=O)(=O)O | Sodium- and chloride-dependent taurine transporter (SLC6A6, Homo sapiens, UniProt P31641) | binding, MST | – | Kd | 0.71 µM |
| COc1cc(/C=N/NC(=S)NN=Cc2sccc2C)ccc1Oc1ccnc2cc(Cl)ccc12 | AKR1B1 | enzyme activity, inhibitor, absorbance | – | IC50 | 15.9 µM |
| N#Cc1ccc(O[C@H]2CC[C@H](NC(=O)c3ccc(N4CCC(CN5CCN(c6cc7c(cc6F)C(=O)N(C6CCC(=O)NC6=O)C7=O)CC5)CC4)nn3)CC2)cc1Cl (some centres unmarked) | CD36 | binding, SPR | – | Kd | 5.9 µM |
| CCCCC(=O)Nc1ccc(-c2ccc3ncn(CCC)c(=O)c3c2)cn1 | Phosphatidylinositol 5-phosphate 4-kinase type-2 gamma (PIP4K2C, Homo sapiens, UniProt Q8TBX8) | binding, competition with immobilised ligand | – | Kd | 0.00655 µM |
| Cc1cc(-c2ccnc3[nH]cc(F)c23)cc(F)c1[C@@]1(O)[C@H](C)CN(C2CCS(=O)(=O)CC2)C[C@@H]1C | LATS2 | enzyme activity, inhibitor, radiometric | – | IC50 | 0.0055 µM |
| Cc1ccc(C(=O)Nc2ccc(S(=O)(=O)O)c3cc(S(=O)(=O)O)cc(S(=O)(=O)O)c23)cc1NC(=O)c1cccc(NC(=O)Nc2cccc(C(=O)Nc3cc(C(=O)Nc4ccc(S(=O)(=O)O)c5cc(S(=O)(=O)O)cc(S(=O)(=O)O)c45)ccc3C)c2)c1 | Electrogenic aspartate/glutamate antiporter SLC25A13, mitochondrial (SLC25A13, Homo sapiens, UniProt Q9UJS0) | binding, ITC | pH 6.5 | Kd | 7.57 µM |
| COc1cc(/C=N/NC(=S)N/N=C\c2ccc([N+](=O)[O-])cc2)ccc1Oc1ccnc2cc(Cl)ccc12 | AKR1B1 | enzyme activity, inhibitor, absorbance | – | IC50 | 16.6 µM |
| CNC(=O)c1ccccc1Nc1nc(Nc2ccc(N3CCNCC3)cc2)ncc1Cl | LATS2 | target engagement in cells, BRET | – | IC50 | 0.211 µM |
| COc1cc(/C=N/NC(=S)NN=Cc2ccc([N+](=O)[O-])o2)ccc1Oc1ccnc2cc(Cl)ccc12 | AKR1B1 | enzyme activity, inhibitor | – | Ki | 4.65 µM |
| Cc1cc(-c2ccnc3[nH]cc(F)c23)cc(F)c1[C@@]1(O)[C@H](C)CN(C2COC2)C[C@@H]1C | LATS2 | enzyme activity, inhibitor, radiometric | – | IC50 | 0.009 µM |
| COc1cc(/C=N/NC(=S)N/N=C/c2ccc(Br)s2)ccc1Oc1ccnc2cc(Cl)ccc12 | AKR1B1 | enzyme activity, inhibitor, absorbance | – | IC50 | 17.7 µM |
| O=C(c1ccccc1)c1ccc(OCCCn2cnc3ccccc3c2=O)cc1 | CD36 | binding, MST | – | Kd | 10 µM |
